According to ChEMBL document CHEMBL2375314, “Mitochondrial-targeted protective properties of isolated diterpenoids from sideritis spp. in response to the deleterious changes induced by H2O2” (J Nat Prod, 2013):
The source made the active and inactive calls. The calls are words filed in the database; no cut-off is given here.

Tests used:
U373 MG [1] = assay: Neuroprotective activity in human U373MG cells assessed as inhibition of H2O2-induced caspase-3 activity at 5 to 10 uM incubated for 24 hrs prior to H2O2 challenge measured after 30 mins by fluorometric analysis in presence of Ac-DEVD-AMC; format: functional, cell-based; details: U-373MG ATCC
Procedure, shortened: (§1)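 Cells held 24 h with 5 or 10 μM, H2O2 then applied for 30 min in challenge arms (0.1 mM PC12, 1 mM U373-MG). Total cell extract (20 μg) incubated with Ac-DEVD-AMC (20 μM) for 1 h at 37 °C. Released AMC read at ex 360/em 460 nm. Expressed as % of control; mean ± SD, n = 9.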

PC-12 [2] = assay: Neuroprotective activity in rat PC12 cells assessed as inhibition of H2O2-induced caspase-3 activity at 5 to 10 uM incubated for 24 hrs prior to H2O2 challenge measured after 30 mins by fluorometric analysis in presence of Ac-DEVD-AMC; format: functional, cell-based; procedure, shortened: as §1
[3] = Neurotoxicity in human U373MG cells assessed as caspase-3 activation at 5 to 10 uM after 24 hrs by fluorometric analysis in presence of Ac-DEVD-AMC; format: toxicity, cell-based; details: u-373mg atcc; procedure, shortened: as §1
PC-12 [4] = assay: Neurotoxicity in rat PC12 cells assessed as caspase-3 activation at 5 to 10 uM after 24 hrs by fluorometric analysis in presence of Ac-DEVD-AMC; format: toxicity, cell-based; details: pc-12, 24 h; procedure, shortened: as §1
U373 MG [5] = assay: Neuroprotective activity in human U373MG cells assessed as protection against H2O2-induced reduction in cellular ATP level at 5 to 10 uM incubated for 24 hrs prior to H2O2 challenge measured after 30 mins by HPLC analysis; format: functional, cell-based; details: U-373MG ATCC
Procedure, shortened: (§2)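 After 24 h at 5 or 10 μM, with or without H2O2 for 30 min (0.1 mM PC12; 1 mM U373-MG), cells extracted in 0.6 M HClO4/25 mM EDTA and neutralized with KOH/Tris. Reversed-phase C18 HPLC, isocratic 100 mM KH2PO4 (pH 6.5)/1% methanol at 1 mL/min, UV at 254 nm. Quantified against an ATP standard curve (0.25–5 μM), normalized to protein, as % of control; mean ± SD, n = 9.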

PC-12 [6] = assay: Neuroprotective activity in rat PC12 cells assessed as protection against H2O2-induced reduction in cellular ATP level at 5 to 10 uM incubated for 24 hrs prior to H2O2 challenge measured after 30 mins by HPLC analysis; format: functional, cell-based; procedure, shortened: as §2
[7] = Neurotoxicity in human U373MG cells assessed as effect on cellular ATP level at 5 to 10 uM after 24 hrs by HPLC analysis; format: toxicity, cell-based; details: u-373mg atcc; procedure, shortened: as §2
PC-12 [8] = assay: Neurotoxicity in rat PC12 cells assessed as effect on cellular ATP level at 5 to 10 uM after 24 hrs by HPLC analysis; format: toxicity, cell-based; details: pc-12, 24 h; procedure, shortened: as §2
U373 MG [9] = assay: Neuroprotective activity in human U373MG cells assessed as reduction of H2O2-induced mitochondrial calcium level at 10 uM incubated for 24 hrs prior to H2O2 challenge measured after 30 mins by Rhod-2 staining-based fluorocytometric analysis (reference value: 1.5 +/- 0.02 nM); format: functional, U-373MG ATCC
Procedure, shortened: (§3)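 24 h exposure at 5 or 10 μM, optionally followed by 30 min H2O2 (0.1 mM PC12, 1 mM U373-MG). Cells loaded with Rhod-2/AM in Krebs normal-calcium medium for 40 min at 37 °C in the dark, then 30 min for ester hydrolysis. Fluorescence at ex 552/em 581 nm for 4 min, then 15 min after A23187 (5 μM). Ratio of post-ionophore maximum to basal, relative to control; mean ± SD, n = 9.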

U373 MG [10] = assay: Neuroprotective activity in human U373MG cells assessed as reduction of H2O2-induced mitochondrial calcium level at 5 uM incubated for 24 hrs prior to H2O2 challenge measured after 30 mins by Rhod-2 staining-based fluorocytometric analysis (reference value: 1.5 +/- 0.02 nM); format: functional, U-373MG ATCC; procedure, shortened: as §3
PC-12 [11] = assay: Neuroprotective activity in rat PC12 cells assessed as reduction of H2O2-induced mitochondrial calcium level at 10 uM incubated for 24 hrs prior to H2O2 challenge measured after 30 mins by Rhod-2 staining-based fluorocytometric analysis (reference value: 1.7 +/- 0.01 nM); format: functional; procedure, shortened: as §3
PC-12 [12] = assay: Neuroprotective activity in rat PC12 cells assessed as reduction of H2O2-induced mitochondrial calcium level at 5 uM incubated for 24 hrs prior to H2O2 challenge measured after 30 mins by Rhod-2 staining-based fluorocytometric analysis (reference value: 1.7 +/- 0.01 nM); format: functional; procedure, shortened: as §3
[13] = Neurotoxicity in human U373MG cells assessed as change in mitochondrial calcium level at 10 uM after 24 hrs by Rhod-2 staining-based fluorocytometric analysis (reference value: 1 +/- 0.03 nM); format: toxicity, cell-based; details: u-373mg atcc; procedure, shortened: as §3
[14] = Neurotoxicity in human U373MG cells assessed as change in mitochondrial calcium level at 5 uM after 24 hrs by Rhod-2 staining-based fluorocytometric analysis (reference value: 1 +/- 0.03 nM); format: toxicity, cell-based; details: u-373mg atcc; procedure, shortened: as §3
PC-12 [15] = assay: Neurotoxicity in rat PC12 cells assessed as change in mitochondrial calcium level at 10 uM after 24 hrs by Rhod-2 staining-based fluorocytometric analysis (reference value: 1 +/- 0.02 nM); format: toxicity, cell-based; details: pc-12, 24 h; procedure, shortened: as §3
PC-12 [16] = assay: Neurotoxicity in rat PC12 cells assessed as change in mitochondrial calcium level at 5 uM after 24 hrs by Rhod-2 staining-based fluorocytometric analysis (reference value: 1 +/- 0.02 nM); format: toxicity, cell-based; details: pc-12, 24 h; procedure, shortened: as §3
U373 MG [17] = assay: Neuroprotective activity in human U373MG cells assessed as decrease in H2O2-induced cytosolic calcium level at 10 uM incubated for 24 hrs prior to H2O2 challenge measured after 30 mins by indo-1/AM staining-based fluorocytometric analysis (reference value: 482.7 +/- 14.5 nM); format: functional, U-373MG ATCC
U373 MG [18] = assay: Neuroprotective activity in human U373MG cells assessed as decrease in H2O2-induced cytosolic calcium level at 5 uM incubated for 24 hrs prior to H2O2 challenge measured after 30 mins by indo-1/AM staining-based fluorocytometric analysis (reference value: 482.7 +/- 14.5 nM); format: functional, U-373MG ATCC
PC-12 [19] = assay: Neuroprotective activity in rat PC12 cells assessed as decrease in H2O2-induced cytosolic calcium level at 10 uM incubated for 24 hrs prior to H2O2 challenge measured after 30 mins by indo-1/AM staining-based fluorocytometric analysis (reference value: 395.9 +/- 15.9 nM); format: functional
PC-12 [20] = assay: Neuroprotective activity in rat PC12 cells assessed as decrease in H2O2-induced cytosolic calcium level at 5 uM incubated for 24 hrs prior to H2O2 challenge measured after 30 mins by indo-1/AM staining-based fluorocytometric analysis (reference value: 395.9 +/- 15.9 nM); format: functional
[21] = Neurotoxicity in human U373MG cells assessed as change in cytosolic calcium level at 10 uM after 24 hrs by indo-1/AM staining-based fluorocytometric analysis (reference value: 91.1 +/- 12.5 nM); format: toxicity, cell-based; details: u-373mg atcc
[22] = Neurotoxicity in human U373MG cells assessed as change in cytosolic calcium level at 5 uM after 24 hrs by indo-1/AM staining-based fluorocytometric analysis (reference value: 91.1 +/- 12.5 nM); format: toxicity, cell-based; details: u-373mg atcc
PC-12 [23] = assay: Neurotoxicity in rat PC12 cells assessed as change in cytosolic calcium level at 10 uM after 24 hrs by indo-1/AM staining-based fluorocytometric analysis (reference value: 51.3 +/- 11.3 nM); format: toxicity, cell-based; details: pc-12, 24 h
PC-12 [24] = assay: Neurotoxicity in rat PC12 cells assessed as change in cytosolic calcium level at 5 uM after 24 hrs by indo-1/AM staining-based fluorocytometric analysis (reference value: 51.3 +/- 11.3 nM); format: toxicity, cell-based; details: pc-12, 24 h
U373 MG [25] = assay: Neuroprotective activity in human U373MG cells assessed as protection against H2O2-induced reduction in mitochondrial membrane potential at 5 to 10 uM incubated for 24 hrs prior to H2O2 challenge measured after 30 mins by TMRM staining-based fluorocytometric analysis relative to control; format: functional, cell-based; details: U-373MG ATCC
Procedure, shortened: (§4)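 Cells given 5 or 10 μM for 24 h, then H2O2 for 30 min (0.1 mM PC12, 1 mM U373-MG) where challenged. Loaded in Krebs medium with 150 nM TMRM; fluorescence at ex 549/em 573 nm read for 45 min at 37 °C. FCCP (6 μM) plus oligomycin (0.25 μg/mL) then added for maximal depolarization and read 15 min. Value from maximal minus basal fluorescence, as % of control; mean ± SD, n = 9.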

PC-12 [26] = assay: Neuroprotective activity in rat PC12 cells assessed as protection against H2O2-induced reduction in mitochondrial membrane potential at 5 to 10 uM incubated for 24 hrs prior to H2O2 challenge measured after 30 mins by TMRM staining-based fluorocytometric analysis relative to control; format: functional, cell-based; procedure, shortened: as §4
PC-12 [27] = assay: Neurotoxicity in rat PC12 cells assessed as change in mitochondrial membrane potential at 5 to 10 uM after 24 hrs by TMRM staining-based fluorocytometric analysis relative to control; format: toxicity, cell-based; details: pc-12, 24 h; procedure, shortened: as §4
[28] = Neurotoxicity in human U373MG cells assessed as change in mitochondrial membrane potential at 5 to 10 uM after 24 hrs by TMRM staining-based fluorocytometric analysis relative to control; format: toxicity, cell-based; details: u-373mg atcc; procedure, shortened: as §4

Row | Compound | Activity (PC-12 [2]) | Activity [3] | Activity (PC-12 [4]) | Activity (PC-12 [6]) | Activity [7] | Activity (PC-12 [8]) | Activity (U373 MG [9]) [nM] | Activity (U373 MG [10]) [nM] | Activity (PC-12 [11]) [nM] | Activity (PC-12 [12]) [nM] | Activity [13] [nM] | Activity [14] [nM] | Activity (PC-12 [15]) [nM] | Activity (PC-12 [16]) [nM] | Activity (U373 MG [17]) [nM] | Activity (U373 MG [18]) [nM] | Activity (PC-12 [19]) [nM] | Activity (PC-12 [20]) [nM] | Activity [21] [nM] | Activity [22] [nM] | also measured
1 | C=CC(=C)CC[C@H]1[C@]2(C)CCC[C@](C)(CO)[C@H]2[C@H](O)C[C@]1(C)O [ANDALUSOL] | Active | Non-toxic | Non-toxic | Active | Non-toxic | Non-toxic | 1.09 | 1.15 | 1.2 | 1.3 | 0.99 | 0.97 | 1.09 | 1.05 | 166.2 | 189.6 | 174.8 | 185.8 | 98 | 92.2 | Activity (U373 MG [1]): Active; Activity (U373 MG [5]): Active; Activity (PC-12 [23]): 56.8 nM; Activity (PC-12 [24]): 56.5 nM; Activity (U373 MG [25]): Active; Activity (PC-12 [26]): Active; Activity (PC-12 [27]): Non-toxic; Activity [28]: Non-toxic
2 | CC1(C)CCC[C@]2(C)[C@@H]1C[C@H](O)[C@@]13C=C[C@@](CO)(C1)[C@H](O)C[C@@H]23 [CONCHITRIOL] | Active | Non-toxic | Non-toxic | Active | Non-toxic | Non-toxic | 1.45 | 1.48 | 1.3 | 1.4 | 0.97 | 0.99 | 1.05 | 1.08 | 430.9 | 479.6 | 192.6 | 188.8 | 98 | 93.2 | Activity (PC-12 [23]): 60.6 nM; Activity (PC-12 [24]): 53.5 nM; Activity (PC-12 [26]): Active; Activity (PC-12 [27]): Non-toxic; Activity [28]: Non-toxic
3 | CC1(C)CCC[C@H]2C1=CC[C@H]1C[C@@](C)([C@@H](O)CO)C[C@@H](O)[C@@]12C [LAGASCATRIOL] | Active | Non-toxic | Non-toxic | Active | Non-toxic | Non-toxic | 1.17 | 1.22 | 1.5 | 1.4 | 1.05 | 1.02 | 0.98 | 0.9 | 208.5 | 222.5 | 187.7 | 202.5 | 98.1 | 102.1 | Activity (U373 MG [1]): Active; Activity (U373 MG [5]): Active; Activity (PC-12 [23]): 51.4 nM; Activity (PC-12 [24]): 63.5 nM; Activity (U373 MG [25]): Active; Activity (PC-12 [26]): Active; Activity (PC-12 [27]): Non-toxic; Activity [28]: Non-toxic
